Test results published in ChEMBL document CHEMBL1131621, “Synthesis and activity of dipeptides, linked to targeting ligands, as specific NK cell enhancers” (1998).
Where a SMILES comes first, the peptide text is derived from it. [ ]: non-standard residue; d: D form.

What was measured:
[1] = In vitro Natural Killer cell activity (Activation of murine splenocyte NK cells by its ability to lyze YAC-1 target cells in chromium release assay) relative to interleukin 2; Range 0-20%; type: functional, Mus musculus
How it was run: (§1)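 Spleens from female C57BL/6 (H-2b) mice, 6–8 weeks old, homogenized in RPMI 1640 with 10% FCS and 2 mM L-glutamine. Mononuclear cells isolated on a Lympholyte M gradient (800g, 20 min), washed in PBS, viability checked by trypan blue. 5×10^5 splenocytes with compound incubated 4 h with 5×10^3 51Cr-labelled YAC-1 cells; % specific lysis from released chromium. Compounds tested at 10^-4–10^-12 M. Peak activity scored relative to IL 2 (100%) in 20% bands. Actives run 2–5 times, inactives once.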

[2] = In vitro Natural Killer cell activity (Activation of murine splenocyte NK cells by its ability to lyze YAC-1 target cells in chromium release assay) relative to interleukin 2 at 10E-4 to 10E-12 M conc; Range 41-60%; type: functional, Mus musculus; how it was run: as §1
[3] = species: Mus musculus; assay: Peak or the range of peak activity relative to positive IL 2 control; Range 10e-12-10e-4; type: functional; how it was run: as §1
[4] = In vitro Natural Killer cell activity (Activation of murine splenocyte NK cells by its ability to lyze YAC-1 target cells in chromium release assay) relative to interleukin 2 at 10E-4 to 10E-12 M conc.; type: functional, Mus musculus; how it was run: as §1
[5] = In vitro Natural Killer cell activity (Activation of murine splenocyte NK cells by its ability to lyze YAC-1 target cells in chromium release assay) relative to interleukin 2 at 10e-4; Range 101-120%
[6] = In vitro Natural Killer cell activity (Activation of murine splenocyte NK cells by its ability to lyze YAC-1 target cells in chromium release assay) relative to interleukin 2 at 10E-4 to 10E-10 M conc; Range 41-60%; type: functional, Mus musculus; how it was run: as §1
[7] = In vitro Natural Killer cell activity (Activation of murine splenocyte NK cells by its ability to lyze YAC-1 target cells in chromium release assay) relative to interleukin 2 at 10E-4 to 10E-12 M conc; Range 61-80%; type: functional, Mus musculus; how it was run: as §1
[8] = species: Mus musculus; assay: Peak or the range of peak activity relative to positive IL 2 control; Range 10e-12-10e-5; type: functional; how it was run: as §1
[9] = species: Mus musculus; assay: Peak or the range of peak activity relative to positive IL 2 control; Range 10e-8-10e-4; type: functional; how it was run: as §1
[10] = In vitro Natural Killer cell activity (Activation of murine splenocyte NK cells by its ability to lyze YAC-1 target cells in chromium release assay) relative to interleukin 2 at 10E-4 to 10E-12 M conc; Range 21-40%; type: functional, Mus musculus; how it was run: as §1
[11] = In vitro Natural Killer cell activity (Activation of murine splenocyte NK cells by its ability to lyze YAC-1 target cells in chromium release assay) relative to interleukin 2 at 10E-8 to 10E-12 M conc; Range 41-60%; type: functional, Mus musculus; how it was run: as §1
[12] = In vitro Natural Killer cell activity (Activation of murine splenocyte NK cells by its ability to lyze YAC-1 target cells in chromium release assay) relative to interleukin 2 at 10E-4 to 10E-8 M conc; Range 21-40%; type: functional, Mus musculus; how it was run: as §1
[13] = In vitro Natural Killer cell activity (Activation of murine splenocyte NK cells by its ability to lyze YAC-1 target cells in chromium release assay) relative to interleukin 2 at 10E-4 to 10E-12 M conc; Range […]; type: functional, Mus musculus; how it was run: as §1
[14] = species: Mus musculus; assay: Peak or the range of peak activity relative to positive IL 2 control; Range 10e-12-10e-6; type: functional; how it was run: as §1

In the case of `NC(=O)CC[C@H](N)C(=O)NCCCCCCO`, the Stimulation [1] is reported as 0%.
`CC1OC(OCCCCCCNC(=O)[C@H](CCC(N)=O)NC(=O)[C@H](N)C(C)C)C(O)C(O)C1O` (some centres undefined) showed a Stimulation [2] of 41% and a Concentration [3] of 10 pM.
For `C[C@@H](N)C(=O)N[C@@H](CCC(N)=O)C(=O)O` (H-[dA]-Gln-OH), the Stimulation [1] was 0%.
`CN[C@H](C(=O)NCCCCCCOC1OC(C)C(O)C(O)C1O)c1ccc(C(=O)O)[nH]1` (some centres undefined) showed a Stimulation [4] of 0%.
`CC1OC(OCCCCCCNC(=O)[C@H](CCC(N)=O)NC(=O)CCN)C(O)C(O)C1O` (some centres undefined) showed a Stimulation [1] of 0%.
For `C[C@@H](N)C(=O)N[C@@H](CCC(N)=O)C(=O)NCCCCCCN`, the Stimulation [5] was 101%.
Molecule `CC(C(=O)OCCCCCn1cnc2c(N(C)C)ncnc21)[C@H](C)CCCN=C(N)N` (some centres undefined) has a Stimulation [4] of 0%.
`C[C@@H](N)C(=O)N[C@@H](CCC(N)=O)C(=O)NCCCCCCCCCCCCO` showed a Stimulation [6] of 41%.
`CC1OC(OCCCCCCNC(=O)[C@H](CCCN)NC(=O)[C@@H](C)N)C(O)C(O)C1O` (some centres undefined) gave a Stimulation [4] of 0%.
For `CC1OC(OCCCCCCNC(=O)[C@H](CCC(N)=O)NC(=O)[C@H](C)N)C(O)C(O)C1O` (some centres undefined), the Stimulation [7] was 61%, the Concentration [3] was 10 pM and the Concentration [8] was 10 pM.
Molecule `CC1OC(OCCCCCCNC(=O)[C@@H](N)CCC(N)=O)C(O)C(O)C1O` (some centres undefined) has a Concentration [9] of 100 nM and a Stimulation [10] of 21%.
`C[C@H](N)C(=O)N[C@H](CCC(N)=O)C(=O)NCCCCCCO` showed a Stimulation [11] of 41%.
`CC1OC(OCCCCCCNC(=O)[C@H](CC(N)=O)NC(=O)[C@@H](C)N)C(O)C(O)C1O` (some centres undefined) showed a Stimulation [4] of 0%.
`C[C@H](N)C(=O)N1CCC[C@H]1C(=O)NCCCCCCO` gave a Stimulation [1] of 0%.
Work on `CC1OC(OCCCCCCCCCCCCNC(=O)[C@H](CCC(N)=O)NC(=O)[C@@H](C)N)C(O)C(O)C1O` (some centres undefined) yielded a Stimulation [12] of 21%.
In the case of `CC1OC(OCCCCCCn2cnc3c(N(C)C)ncnc32)C(O)C(O)C1O` (centres undefined), the Stimulation [13] is reported as 81% and the Concentration [14] is reported as 10 pM.
For `CC(=O)N[C@@H](CCC(N)=O)C(=O)NCCCCCCOC1OC(C)C(O)C(O)C1O` (some centres undefined), the Stimulation [4] was 0%.
`CC1OC(OCCCCCCNC(=O)[C@@H]2CCCN2C(=O)[C@H](C)N)C(O)C(O)C1O` (some centres undefined) gave a Stimulation [4] of 0%.
In the case of `CC1OC(OCCCCCCNC(=O)[C@@H]2CCC(=O)N2)C(O)C(O)C1O` (some centres undefined), the Stimulation [4] is reported as 0%.
